Assay results from ChEMBL document CHEMBL4613249, “Serendipitous Discovery of Leucine and Methionine Depletion Agents during the Search for Polyamine Transport Inhibitors” (J Med Chem, 2020).
Activity calls are given as the source filed them. The calls are words filed in the database; no cut-off is given here.

Assays:
CHO-K1 [1] = assay: Cytotoxicity against CHOK1 cells assessed as effect on cell growth up to 6 uM measured after 48 hrs by MTS assay; assay type: cell-based, Cricetulus griseus; conditions: chinese hamster, cho-k1, 48 h
CHO-K1 [2] = assay: Cytotoxicity against CHOK1 cells assessed as effect on cell growth at < 7 uM measured after 48 hrs by MTS assay; assay type: cell-based, Cricetulus griseus; conditions: chinese hamster, cho-k1, 48 h
L3.6pl [3] = assay: Effect on polyamine level in human L3.6PL cells assessed as acetyl spermidine level per mg protein in supernatant at 5 uM measured after 72 hrs in presence of amine oxidase suppressor aminoguanidine by LCMS analysis (reference value: 1936 +/- 1365 pmol/mg); assay type: functional
L3.6pl [4] = assay: Effect on polyamine level in human L3.6PL cells assessed as spermine level per mg protein in supernatant at 5 uM measured after 72 hrs in presence of amine oxidase suppressor aminoguanidine by LCMS analysis (reference value: 6152 +/- 5596 pmol/mg); assay type: functional
L3.6pl [5] = assay: Effect on polyamine level in human L3.6PL cells assessed as methionine level human L3.6PL cells assessed per mg protein in supernatant at 5 uM pretreated with aminoguanidine for 24 hrs followed by compound treatment after 72 hrs by LCMS analysis (reference value: 22834 +/- 1984 pmol/mg); assay type: functional
[6] = target: Large neutral amino acids transporter small subunit 1 (Homo sapiens) (UniProt Q01650); assay: Inhibition of LAT1-mediated amino acid transport in human L3.6PL cells assessed as reduction in intracellular leucine level by measuring leucine level per mg protein in cell lysate at 2 uM measured after 72 hrs by LCMS analysis (reference value: 232 +/- 10 pmol/mg); assay type: cell-based
How it was run: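 L3.6pl cells (50,000 cells/mL, 10 mL, 1 mM aminoguanidine) were seeded in poly-lysine-treated 9 cm dishes and incubated overnight at 37°C. They were then dosed with compound at 2, 5 or 7 μM from PBS stocks (2, 5, 7 mM) and incubated 72 h. Runs were done in triplicate, with amino acid levels per mg protein.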

[7] = target: Large neutral amino acids transporter small subunit 1 (Homo sapiens) (UniProt Q01650); assay: Inhibition of LAT1-mediated [3H]-leucine uptake in human L3.6PL cells at 2 to 7 uM preincubated for 24 hrs at 37 degree C followed by HBBS addition and compound washout and measured after 15 mins by scintillation counter method; assay type: cell-based
How it was run: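 L3.6pl cells were preincubated with compound for 24 h at 37°C, then washed and placed in HBSS. ³H-leucine uptake was measured over 15 min at 37°C. Unbound label was removed with three cold buffer washes, and counts were normalized to μg protein.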

CHO-K1 [8] = assay: Cytotoxicity against CHOK1 cells assessed as reduction in cell viability after 48 hrs by MTS assay; assay type: cell-based; conditions: Cricetulus griseus, CHO-K1, 48 h
How it was run: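 Cells in RPMI 1640 with 10% FBS, 1% penicillin/streptomycin, 37°C, 5% CO2, with aminoguanidine (1 mM for CHO K1 and CHO-MG, 250 μM for L3.6pl). Plated overnight at 1000 cells/well (CHO lines) or 500 cells/well (L3.6pl). Compound in PBS added, 48 h exposure. Growth read as MTS formazan absorbance at 490 nm. IC50 is the dose giving 50% relative growth versus untreated control. Run twice in triplicate.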

[9] = Selectivity index, ratio of IC50 for cytotoxicity against CHOK1 cells assessed as reduction in cell viability after 48 hrs by MTS assay to IC50 for […] human L3.6PL cells assessed as reduction in cell viability after 48 hrs by MTS assay
How it was run: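 The ratio is of 48 h IC50 values from MTS growth assays. CHO K1/CHO-MG cells were plated at 1000 cells/well and L3.6pl at 500 cells/well, drug in PBS was added after overnight incubation, and absorbance was read at 490 nm. IC50 is 50% growth versus untreated control; runs were done twice in triplicate.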

L3.6pl [10] = assay: Effect on polyamine level in human L3.6PL cells assessed as decrease in intracellular spermidine level at 1 uM measured after 72 hrs in presence of amine oxidase suppressor aminoguanidine and Ant-44 by LCMS analysis; assay type: functional, cell-based
How it was run: (§1)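 L3.6pl cells dosed with Ant-44 fixed at 2 μM plus increasing compound for 72 h at 37°C. Intracellular polyamines and Ant-44 given as nmol/mg protein, in duplicate, with a parallel untreated control.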

L3.6pl [11] = assay: Effect on polyamine level in human L3.6PL cells assessed as decrease in intracellular spermine level at 1 uM measured after 72 hrs in presence of amine oxidase suppressor aminoguanidine and Ant-44 by LCMS analysis; assay type: functional, cell-based; how it was run: as §1
L3.6pl [12] = assay: Effect on polyamine level in human L3.6PL cells assessed as glutamic acid level per mg protein in supernatant at 5 uM measured after 72 hrs in presence of amine oxidase suppressor aminoguanidine by LCMS analysis (reference value: 23412 +/- 3983 pmol/mg)

Large neutral amino acids transporter small subunit 1 (Homo sapiens), sequence (Q01650 whole entry): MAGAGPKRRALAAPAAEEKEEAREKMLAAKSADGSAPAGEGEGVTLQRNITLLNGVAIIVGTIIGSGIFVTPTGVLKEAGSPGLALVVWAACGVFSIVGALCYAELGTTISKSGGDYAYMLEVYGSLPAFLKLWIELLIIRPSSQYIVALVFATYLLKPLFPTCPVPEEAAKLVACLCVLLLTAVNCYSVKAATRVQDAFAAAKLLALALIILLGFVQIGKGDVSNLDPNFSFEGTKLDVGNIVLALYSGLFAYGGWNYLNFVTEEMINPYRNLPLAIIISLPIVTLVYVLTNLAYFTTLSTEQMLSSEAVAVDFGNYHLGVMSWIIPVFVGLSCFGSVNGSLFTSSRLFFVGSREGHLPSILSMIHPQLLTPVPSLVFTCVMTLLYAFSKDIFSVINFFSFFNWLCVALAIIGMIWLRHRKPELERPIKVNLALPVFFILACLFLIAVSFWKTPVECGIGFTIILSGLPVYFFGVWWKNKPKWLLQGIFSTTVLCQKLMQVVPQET

Activity [6]: 152 pmol/mg | inhibition [7]: inactive
Structure (SMILES): CC(C)CCN1CCN([C@@H](CNCc2ccccc2)CC2CCCCC2)C[C@@H]1CC(C)C
Activity (CHO-K1 [1]): Non-Toxic | Activity (CHO-K1 [2]): Non-Toxic | Activity (L3.6pl [3]): 1706 pmol/mg | Activity (L3.6pl [4]): 2690 pmol/mg | Activity (L3.6pl [5]): 64036 pmol/mg | IC50 (CHO-K1 [8]): 8 µM | Ratio IC50 [9]: 2 | Activity (L3.6pl [10]): Active | Activity (L3.6pl [11]): Active | Activity (L3.6pl [12]): 34033 pmol/mg
